Test results as given in ChEMBL document CHEMBL1122275, “1,3-dipalmitoylglycerol ester of chlorambucil as a lymphotropic, orally administrable antineoplastic agent” (J Med Chem, 1983).
“And” between values parts separate entries of the source, which are not always exact repeats. Equal values may be shown once.

What was measured:
Mus musculus [1] = test: Antitumor a dose 0.16 […] against po inoculated P388 leukemia in CDF1 mice; Toxic; format: toxicity, organism-based; conditions: in vivo
Method in brief: (§1)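 Male CDF1 mice (18-22 g; 6 per dose, 24 controls) received 10^6 viable P388 cells sc on day 0. Drugs in 0.3% hydroxypropylcellulose/saline were given ip or orally, daily for 4 days from 24 h and again on day 10. Survival was followed to day 40. T/C = MST ratio ×100. BWC covers day 1 to day 5. Toxicity was judged by NCI norms.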

Mus musculus [2] = test: Antitumor a dose 0.033 nmol/Kg against ip inoculated P388 leukemia in CDF1 mice; format: functional
Method in brief: (§2)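 Groups of six male CDF1 mice (18-22 g) were inoculated ip on day 0 with 1×10^6 viable P388 ascites cells from DBA/2 passage, suspended in chilled 0.9% saline. Drugs were suspended in 0.3% hydroxypropylcellulose in saline and given ip daily for 4 days starting at 24 h. Survival was followed to day 40. T/C = treated/control MST ×100, with 24 controls. BWC = mean weight change from day 1 to day 5.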

Mus musculus [3] = test: Antitumor a dose 0.066 […] against ip inoculated P388 leukemia in CDF1 mice; Toxic; format: toxicity, organism-based; conditions: in vivo; method in brief: as §1
Mus musculus [4] = test: Antitumor activity measured as T/C at 0.11 […] dose against po inoculated P388 leukemia in CDF1 mice; Toxic; format: toxicity, organism-based; conditions: in vivo; method in brief: as §1
Mus musculus [5] = test: Antitumor a dose 0.066 […] against po inoculated P388 leukemia in CDF1 mice; format: functional; method in brief: as §1
Mus musculus [6] = test: Antitumor activity measured as Body weight change (BWC) between day 1 and 5 at 0.033 […] dose against ip inoculated P388 leukemia in CDF1 mice; format: functional; method in brief: as §2
Mus musculus [7] = test: Antitumor activity measured as T/C at 0.033 […] dose against ip inoculated P388 leukemia in CDF1 mice; format: functional; method in brief: as §2
Mus musculus [8] = test: Antitumor a dose 0.066 […] against ip inoculated P388 leukemia in CDF1 mice; format: functional; method in brief: as §2
Mus musculus [9] = test: Antitumor a dose 0.050 […] against ip inoculated P388 leukemia in CDF1 mice; format: functional; method in brief: as §2
Mus musculus [10] = test: Antitumor activity measured as T/C at 0.066 […] dose against po inoculated P388 leukemia in CDF1 mice; format: functional; method in brief: as §1
Mus musculus [11] = test: Antitumor activity measured as T/C at 0.066 […] dose against ip inoculated P388 leukemia in CDF1 mice; format: functional; method in brief: as §2
Mus musculus [12] = test: Antitumor activity measured as Body weight change (BWC) between day 1 and 5 at 0.066 […] dose against po inoculated P388 leukemia in CDF1 mice; format: functional; method in brief: as §1
Mus musculus [13] = test: Antitumor activity measured as T/C at 0.050 […] dose against ip inoculated P388 leukemia in CDF1 mice; format: functional; method in brief: as §2
Mus musculus [14] = test: Antitumor activity measured as Body weight change (BWC) between day 1 and 5 at 0.050 […] dose against sc inoculated P388 leukemia in CDF1 mice; format: functional; method in brief: as §1
Mus musculus [15] = test: Antitumor activity measured as Body weight change (BWC) between day 1 and 5 at 0.066 […] dose against ip inoculated P388 leukemia in CDF1 mice; format: functional; method in brief: as §2
Mus musculus [16] = test: Antitumor activity measured as T/C at 0.16 […] dose against po inoculated P388 leukemia in CDF1 mice; Toxic; format: toxicity, organism-based; conditions: in vivo; method in brief: as §1
Mus musculus [17] = test: Antitumor a dose 0.11 […] against po inoculated P388 leukemia in CDF1 mice; Toxic; format: toxicity, organism-based; conditions: in vivo; method in brief: as §1
Mus musculus [18] = test: Antitumor activity measured as Body weight change (BWC) between day 1 and 5 at 0.066 […] dose against sc inoculated P388 leukemia in CDF1 mice; format: functional; method in brief: as §1
Mus musculus [19] = test: Antitumor a dose 0.033 nmol/kg against ip inoculated P388 leukemia in CDF1 mice; format: functional; method in brief: as §2
Mus musculus [20] = test: Antitumor activity measured as Body weight change (BWC) between day 1 and 5 at 0.050 […] dose against ip inoculated P388 leukemia in CDF1 mice; format: functional; method in brief: as §2
Mus musculus [21] = test: Antitumor activity measured as T/C at 0.066 […] dose against ip inoculated P388 leukemia in CDF1 mice; Toxic; format: toxicity, organism-based; conditions: in vivo; method in brief: as §1
Mus musculus [22] = test: Antitumor activity measured as Body weight change (BWC) between day 1 and 5 at 0.033 […] dose against sc inoculated P388 leukemia in CDF1 mice; format: functional; method in brief: as §1
Mus musculus [23] = test: Antitumor activity measured as T/C at 0.052 […] dose against ip inoculated P388 leukemia in CDF1 mice; format: functional; method in brief: as §2
Mus musculus [24] = test: Antitumor a dose 0.11 […] against po inoculated P388 leukemia in CDF1 mice; format: functional; method in brief: as §1
Mus musculus [25] = test: Antitumor a dose 0.035 nmol/kg against ip inoculated P388 leukemia in CDF1 mice; format: functional; method in brief: as §2
Mus musculus [26] = test: Antitumor a dose 0.23 […] against po inoculated P388 leukemia in CDF1 mice; Toxic; format: toxicity, organism-based; conditions: in vivo; method in brief: as §1
Mus musculus [27] = test: Antitumor activity measured as Body weight change (BWC) between day 1 and 5 at 0.11 […] dose against po inoculated P388 leukemia in CDF1 mice; format: functional; method in brief: as §1
Mus musculus [28] = test: Antitumor activity measured as Body weight change (BWC) between day 1 and 5 at 0.035 […] dose against sc inoculated P388 leukemia in CDF1 mice; format: functional; method in brief: as §1
Mus musculus [29] = test: Antitumor a dose 0.069 […] against ip inoculated P388 leukemia in CDF1 mice; format: functional; method in brief: as §2
Mus musculus [30] = test: Antitumor activity measured as Body weight change (BWC) between day 1 and 5 at 0.17 […] dose against po inoculated P388 leukemia in CDF1 mice; format: functional; method in brief: as §1
Mus musculus [31] = test: Antitumor activity measured as T/C at 0.23 […] dose against po inoculated P388 leukemia in CDF1 mice; Toxic; format: functional, organism-based; method in brief: as §1
Mus musculus [32] = test: Antitumor activity measured as T/C at 0.035 […] dose against ip inoculated P388 leukemia in CDF1 mice; format: functional; method in brief: as §2
Mus musculus [33] = test: Antitumor a dose 0.035 nmol/Kg against ip inoculated P388 leukemia in CDF1 mice; format: functional; method in brief: as §2
Mus musculus [34] = test: Antitumor a dose 0.17 […] against po inoculated P388 leukemia in CDF1 mice; format: functional; method in brief: as §1
Mus musculus [35] = test: Antitumor activity measured as T/C at 0.069 […] dose against ip inoculated P388 leukemia in CDF1 mice; format: functional; method in brief: as §2
Mus musculus [36] = test: Antitumor activity measured as Body weight change (BWC) between day 1 and 5 at 0.035 […] dose against ip inoculated P388 leukemia in CDF1 mice; format: functional; method in brief: as §2
Mus musculus [37] = test: Antitumor activity measured as T/C at 0.11 […] dose against po inoculated P388 leukemia in CDF1 mice; format: functional; method in brief: as §1
Mus musculus [38] = test: Antitumor activity measured as Body weight change (BWC) between day 1 and 5 at 0.069 […] dose against ip inoculated P388 leukemia in CDF1 mice; format: functional; method in brief: as §2
Mus musculus [39] = test: Antitumor activity measured as T/C at 0.17 […] dose against po inoculated P388 leukemia in CDF1 mice; format: functional; method in brief: as §1
Mus musculus [40] = test: Antitumor activity measured as Body weight change (BWC) between day 1 and 5 at 0.052 […] dose against ip inoculated P388 leukemia in CDF1 mice; format: functional; method in brief: as §2
Mus musculus [41] = test: Antitumor a dose 0.052 […] against ip inoculated P388 leukemia in CDF1 mice; format: functional; method in brief: as §2
Mus musculus [42] = test: Antitumor activity measured as Body weight change (BWC) between day 1 and 5 at 0.069 […] dose against sc inoculated P388 leukemia in CDF1 mice; format: functional; method in brief: as §1
Mus musculus [43] = test: Antitumor activity measured as Body weight change (BWC) between day 1 and 5 at 0.052 […] dose against sc inoculated P388 leukemia in CDF1 mice; format: functional; method in brief: as §1

O=C(O)CCCc1ccc(N(CCCl)CCCl)cc1 [CHLORAMBUCIL]
MST (Mus musculus [1]): Toxic | MST (Mus musculus [2]): 19.5 days | MST (Mus musculus [3]): Toxic | T/C (Mus musculus [4]): Toxic | MST (Mus musculus [5]): 22.5 days | BWC (Mus musculus [6]): -2.2 g | T/C (Mus musculus [7]): 169% and 134% | MST (Mus musculus [8]): 23 days | MST (Mus musculus [9]): 19.5 days and 21.5 days | T/C (Mus musculus [10]): 155% | T/C (Mus musculus [11]): 230% | BWC (Mus musculus [12]): -4.15 g | T/C (Mus musculus [13]): 195% and 148% | BWC (Mus musculus [14]): -2.95 g | BWC (Mus musculus [15]): -3.4 g | T/C (Mus musculus [16]): Toxic | MST (Mus musculus [17]): Toxic | BWC (Mus musculus [18]): -3.95 g | MST (Mus musculus [19]): 16.9 days | BWC (Mus musculus [20]): -2.9 g | T/C (Mus musculus [21]): Toxic | BWC (Mus musculus [22]): -2.55 g

CCCCCCCCCCCCCCCC(=O)OCC(COC(=O)CCCCCCCCCCCCCCC)OC(=O)CCCc1ccc(N(CCCl)CCCl)cc1
T/C (Mus musculus [23]): 220% and 148% | MST (Mus musculus [24]): 24.5 days | MST (Mus musculus [25]): 17 days | MST (Mus musculus [26]): Toxic | BWC (Mus musculus [27]): -3.5 g | BWC (Mus musculus [28]): -2.35 g | MST (Mus musculus [29]): 26.5 days and 23.5 days | BWC (Mus musculus [30]): -3.9 g | T/C (Mus musculus [31]): Toxic | T/C (Mus musculus [32]): 170% and 141% | MST (Mus musculus [33]): 20.5 days | MST (Mus musculus [34]): 34 days | T/C (Mus musculus [35]): 265% and 162% | BWC (Mus musculus [36]): -1.6 g | T/C (Mus musculus [37]): 168% | BWC (Mus musculus [38]): -2.6 g | T/C (Mus musculus [39]): 234% | BWC (Mus musculus [40]): -2 g | MST (Mus musculus [41]): 22 days and 21.5 days | BWC (Mus musculus [42]): -3.95 g | BWC (Mus musculus [43]): -2.55 g
